This note sets out measurements from ChEMBL document CHEMBL4371052, “Diarylcarbonates are a new class of deubiquitinating enzyme inhibitor” (Bioorg Med Chem Lett, 2019).

Active and inactive are the calls of the source. No cut-off for these calls is given here.

In data set [1] the target is T1, Ubiquitin carboxyl-terminal hydrolase 8 (Homo sapiens) (UniProt P40818).
T1 sequence (whole entry): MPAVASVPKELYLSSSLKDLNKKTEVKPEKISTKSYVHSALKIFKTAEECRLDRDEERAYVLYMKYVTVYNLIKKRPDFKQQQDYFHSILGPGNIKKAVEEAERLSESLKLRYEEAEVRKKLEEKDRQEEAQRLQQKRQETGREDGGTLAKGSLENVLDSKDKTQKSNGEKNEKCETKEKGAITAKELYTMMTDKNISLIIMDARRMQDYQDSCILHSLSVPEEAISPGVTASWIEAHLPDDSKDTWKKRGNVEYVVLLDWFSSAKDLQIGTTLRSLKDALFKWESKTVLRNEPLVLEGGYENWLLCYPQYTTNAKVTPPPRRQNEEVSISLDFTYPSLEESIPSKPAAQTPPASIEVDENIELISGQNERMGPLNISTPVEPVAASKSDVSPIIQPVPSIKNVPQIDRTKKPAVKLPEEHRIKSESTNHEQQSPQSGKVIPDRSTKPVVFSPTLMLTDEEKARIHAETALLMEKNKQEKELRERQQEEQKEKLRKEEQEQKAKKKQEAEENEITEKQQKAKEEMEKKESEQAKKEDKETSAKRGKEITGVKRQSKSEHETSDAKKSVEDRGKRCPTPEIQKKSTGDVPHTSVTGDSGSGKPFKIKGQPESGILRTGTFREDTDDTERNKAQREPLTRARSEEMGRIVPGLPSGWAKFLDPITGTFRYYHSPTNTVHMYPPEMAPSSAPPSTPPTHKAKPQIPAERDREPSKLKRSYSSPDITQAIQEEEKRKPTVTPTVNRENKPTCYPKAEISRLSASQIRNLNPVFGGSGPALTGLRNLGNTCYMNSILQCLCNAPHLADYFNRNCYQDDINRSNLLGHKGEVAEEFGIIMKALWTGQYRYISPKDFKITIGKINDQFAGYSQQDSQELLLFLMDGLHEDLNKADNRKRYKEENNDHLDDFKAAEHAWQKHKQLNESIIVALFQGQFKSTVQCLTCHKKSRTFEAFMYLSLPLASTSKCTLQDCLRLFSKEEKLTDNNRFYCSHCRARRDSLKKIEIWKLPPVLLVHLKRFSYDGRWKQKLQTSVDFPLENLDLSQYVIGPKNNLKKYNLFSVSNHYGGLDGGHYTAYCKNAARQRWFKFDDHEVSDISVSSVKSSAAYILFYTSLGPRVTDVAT
Put plainly: Inhibition of USP8 in HEK293T cell lysates at 25 uM using HA-tagged vinyl-sulfone as substrate preincubated for 19 to 60 mins followed by substrate addition and measured after 19 to 25 mins by Western blot analysis. The class given is subcellular. The conditions noted are these: Lysate.

Data set [2] concerns the target Ubiquitin carboxyl-terminal hydrolase 7 (Homo sapiens) (UniProt Q93009). Put plainly: Inhibition of recombinant His6-tagged USP7 catalytic domain (unknown origin) assessed as association constant using Ub-AMC as substrate by fluorescence assay.
The target in data set [3] is Ubiquitin carboxyl-terminal hydrolase 9X (Homo sapiens) (UniProt Q93008). In words: Inhibition of USP9x in human K562 cells assessed as decrease in Bcr-Abl expression at 50 uM measured after 4 hrs in presence of proteasome inhibitor bortezomib by Western blot analysis. Format: cell-based. The method in brief: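 K562 cells treated with 50 μM compound with or without bortezomib (6 μM) for 4 h. Lysates were sonicated in SDS, and Bcr-Abl was measured by anti-Abl immunoblot with quantitation.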
Chain of Ubiquitin carboxyl-terminal hydrolase 9X (Homo sapiens) (Q93008 whole entry): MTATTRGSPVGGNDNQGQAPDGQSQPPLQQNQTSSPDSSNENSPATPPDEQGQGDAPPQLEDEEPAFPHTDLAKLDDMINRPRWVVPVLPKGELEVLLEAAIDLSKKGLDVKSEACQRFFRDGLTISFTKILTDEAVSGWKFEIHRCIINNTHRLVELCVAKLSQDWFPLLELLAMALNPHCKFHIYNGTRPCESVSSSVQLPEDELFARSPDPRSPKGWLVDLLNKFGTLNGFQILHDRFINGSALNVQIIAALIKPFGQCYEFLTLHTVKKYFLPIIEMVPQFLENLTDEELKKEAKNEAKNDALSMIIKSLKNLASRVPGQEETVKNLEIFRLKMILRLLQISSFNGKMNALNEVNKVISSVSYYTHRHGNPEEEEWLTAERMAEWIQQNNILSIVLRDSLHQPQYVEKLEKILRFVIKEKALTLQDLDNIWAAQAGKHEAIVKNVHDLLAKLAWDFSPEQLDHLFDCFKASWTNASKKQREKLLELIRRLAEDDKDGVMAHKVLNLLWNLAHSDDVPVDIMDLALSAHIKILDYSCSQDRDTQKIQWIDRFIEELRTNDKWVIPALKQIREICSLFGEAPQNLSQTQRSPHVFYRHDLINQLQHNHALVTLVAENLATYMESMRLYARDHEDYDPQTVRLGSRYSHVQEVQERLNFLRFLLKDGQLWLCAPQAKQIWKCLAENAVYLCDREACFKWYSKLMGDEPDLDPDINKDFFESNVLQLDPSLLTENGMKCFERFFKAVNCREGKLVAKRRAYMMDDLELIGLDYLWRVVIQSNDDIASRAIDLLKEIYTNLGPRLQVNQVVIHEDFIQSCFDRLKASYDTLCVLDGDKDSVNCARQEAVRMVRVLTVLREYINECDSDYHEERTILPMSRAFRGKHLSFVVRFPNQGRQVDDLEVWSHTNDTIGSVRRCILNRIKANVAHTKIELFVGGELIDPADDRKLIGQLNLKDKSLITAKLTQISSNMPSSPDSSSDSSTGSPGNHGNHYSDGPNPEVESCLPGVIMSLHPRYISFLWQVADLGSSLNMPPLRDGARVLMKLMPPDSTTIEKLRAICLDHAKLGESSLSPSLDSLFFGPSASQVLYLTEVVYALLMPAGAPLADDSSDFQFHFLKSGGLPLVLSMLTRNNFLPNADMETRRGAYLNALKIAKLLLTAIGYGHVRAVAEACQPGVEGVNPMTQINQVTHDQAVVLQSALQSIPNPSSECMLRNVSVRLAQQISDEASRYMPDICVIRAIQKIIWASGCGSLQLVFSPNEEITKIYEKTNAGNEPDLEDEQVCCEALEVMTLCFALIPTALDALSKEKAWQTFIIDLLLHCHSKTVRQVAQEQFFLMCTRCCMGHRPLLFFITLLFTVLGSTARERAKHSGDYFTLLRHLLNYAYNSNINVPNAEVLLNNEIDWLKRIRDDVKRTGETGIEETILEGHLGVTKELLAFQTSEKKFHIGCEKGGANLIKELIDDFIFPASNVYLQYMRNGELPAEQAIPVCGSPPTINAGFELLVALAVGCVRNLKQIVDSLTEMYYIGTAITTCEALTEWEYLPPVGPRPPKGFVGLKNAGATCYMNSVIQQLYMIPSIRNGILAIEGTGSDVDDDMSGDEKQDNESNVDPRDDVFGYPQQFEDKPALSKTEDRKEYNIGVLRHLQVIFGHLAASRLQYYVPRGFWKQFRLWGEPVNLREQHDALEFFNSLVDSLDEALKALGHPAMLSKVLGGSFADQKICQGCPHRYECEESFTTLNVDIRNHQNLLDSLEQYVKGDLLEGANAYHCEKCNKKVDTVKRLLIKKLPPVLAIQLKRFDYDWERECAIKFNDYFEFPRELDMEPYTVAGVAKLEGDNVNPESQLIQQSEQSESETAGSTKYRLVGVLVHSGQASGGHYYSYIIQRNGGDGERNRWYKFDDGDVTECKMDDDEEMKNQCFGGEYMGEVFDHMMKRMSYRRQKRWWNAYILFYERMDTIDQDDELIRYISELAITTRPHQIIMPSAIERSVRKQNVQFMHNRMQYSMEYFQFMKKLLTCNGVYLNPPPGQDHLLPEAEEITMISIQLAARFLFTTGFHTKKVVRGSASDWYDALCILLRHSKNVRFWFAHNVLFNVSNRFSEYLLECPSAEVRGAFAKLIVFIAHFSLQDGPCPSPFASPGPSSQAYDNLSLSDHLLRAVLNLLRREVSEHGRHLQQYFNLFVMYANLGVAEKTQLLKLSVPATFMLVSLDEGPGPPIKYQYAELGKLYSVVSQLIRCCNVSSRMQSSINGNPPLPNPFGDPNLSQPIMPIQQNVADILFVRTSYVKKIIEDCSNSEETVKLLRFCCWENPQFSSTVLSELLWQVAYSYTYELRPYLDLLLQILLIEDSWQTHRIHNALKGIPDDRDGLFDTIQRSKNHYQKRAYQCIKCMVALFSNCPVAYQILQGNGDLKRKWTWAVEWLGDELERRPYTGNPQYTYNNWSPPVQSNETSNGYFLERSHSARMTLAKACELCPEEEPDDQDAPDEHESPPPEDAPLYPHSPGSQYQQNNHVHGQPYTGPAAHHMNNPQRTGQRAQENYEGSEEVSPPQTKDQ
For orientation: In western blotting, separated proteins are transferred to a membrane and probed.

Data set [4] can be described thus: Inhibition of deubiquitinase in HEK293T cells assessed as stabilization of K48-linked HMW-Ub protein by Western blot analysis. Format: cell-based, Homo sapiens.
In data set [5] the target is Ubiquitin carboxyl-terminal hydrolase 7 (Homo sapiens) (UniProt Q93009). Put plainly: Inhibition of USP7 in human MCF7 cells assessed as decrease in Mdm2 expression at 25 uM after 4 hrs by Western blot analysis. Format: cell-based. Put shortly: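 MCF7 cells treated with compound for 4 h. Mdm2, p53 and p21 levels were determined by immunoblotting.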
Chain of Ubiquitin carboxyl-terminal hydrolase 7 (Homo sapiens) (Q93009 whole entry, looked up, the tested form may be a part): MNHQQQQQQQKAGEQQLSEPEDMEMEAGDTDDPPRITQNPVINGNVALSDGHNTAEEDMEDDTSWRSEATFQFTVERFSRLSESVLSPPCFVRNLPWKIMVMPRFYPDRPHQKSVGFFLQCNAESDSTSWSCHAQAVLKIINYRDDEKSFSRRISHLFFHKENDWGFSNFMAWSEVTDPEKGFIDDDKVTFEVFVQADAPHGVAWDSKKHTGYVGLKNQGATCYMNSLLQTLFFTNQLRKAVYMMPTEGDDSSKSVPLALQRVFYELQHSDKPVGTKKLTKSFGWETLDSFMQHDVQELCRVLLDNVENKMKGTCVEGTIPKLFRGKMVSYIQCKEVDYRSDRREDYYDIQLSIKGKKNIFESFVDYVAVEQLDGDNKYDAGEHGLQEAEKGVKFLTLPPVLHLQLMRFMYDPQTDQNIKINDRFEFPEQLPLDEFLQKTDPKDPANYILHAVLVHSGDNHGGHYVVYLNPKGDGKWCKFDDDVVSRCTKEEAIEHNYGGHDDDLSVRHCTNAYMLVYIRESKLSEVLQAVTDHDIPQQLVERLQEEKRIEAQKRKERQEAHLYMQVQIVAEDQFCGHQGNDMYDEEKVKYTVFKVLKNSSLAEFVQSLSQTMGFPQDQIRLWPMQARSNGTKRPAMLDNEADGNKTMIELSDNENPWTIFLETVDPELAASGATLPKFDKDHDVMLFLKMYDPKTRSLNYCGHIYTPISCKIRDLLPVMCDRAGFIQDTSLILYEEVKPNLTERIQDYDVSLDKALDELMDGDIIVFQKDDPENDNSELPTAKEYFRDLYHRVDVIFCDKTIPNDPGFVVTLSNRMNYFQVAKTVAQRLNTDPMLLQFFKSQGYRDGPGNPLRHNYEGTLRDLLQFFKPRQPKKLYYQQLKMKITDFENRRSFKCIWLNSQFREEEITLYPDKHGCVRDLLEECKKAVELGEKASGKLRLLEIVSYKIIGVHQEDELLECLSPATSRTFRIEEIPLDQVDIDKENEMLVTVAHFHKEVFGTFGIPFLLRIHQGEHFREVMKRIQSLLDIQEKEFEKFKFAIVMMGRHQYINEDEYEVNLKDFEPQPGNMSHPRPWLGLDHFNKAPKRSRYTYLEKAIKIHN
The test system of the next data set is B16-F10. Put plainly: Cytotoxicity against mouse B16F10 cells assessed as decrease in cell viability treated every 24 hrs measured after 72 hrs by alamar blue assay. The class given is functional, cell-based. The method in brief:
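MCF7 or B16/F10 cells dosed with compound every 24 h. Viable cells were quantified with Alamar Blue after 72 h.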
(Alamar Blue is a resazurin reagent that responds to reducing activity.)

Data set [6] has as its target chymotrypsin (Homo sapiens, UniProt P17538+P40313+Q6GPI1+Q99895). Put plainly: (§1) Substrate activity at chymotrypsin (unknown origin) by Michaelis-Menten plot analysis. The conditions noted are these: chymotrypsin (isolated enzyme, unknown origin). Format: ADME, protein assay. The method in brief: (§2)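 Diarylcarbonate hydrolysis by chymotrypsin or trypsin measured across substrate concentrations; velocity versus substrate concentration fit for Km and kcat.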

Data set [7] deals with Chymotrypsin (Homo sapiens, UniProt Q99895+P17538+P40313+Q6GPI1). The data set is described as §1. Format: ADME, protein assay. The method in brief: as §2
For a further data set, the system named is Ficin (Ficus carica). In words: Inhibition of fig ficin at 100 uM using Z-Arg-AMC as substrate preincubated for 30 mins followed by substrate addition by fluorescence assay.

Consider `NCc1ccc(OC(=O)Oc2ccc3ccccc3c2)cc1`, for which the inhibition entry in data set [1], in data set [3] and in data set [5] was “Active” in each case. Also, the K in data set [2] stood at 9 M⁻¹ s⁻¹. Also, the EC50 – broadly, the concentration at which the effect is half-maximal – in data set [4] is < 50 µM. In addition, in the data set with B16-F10, the outcome was Active. Besides, the Michaelis-Menten constant (Km) (as a rule, the substrate concentration at which the rate is half of its maximum) at chymotrypsin [6] amounted to 1000 nM. Also, the Kcat on Chymotrypsin [7] worked out at 0.03 s⁻¹. Moreover, the inhibition result with Ficin (Ficus carica) was “inactive”.
